In the RNAGym collection of RNA variant scans (doi:10.1126/science.aae0568):
Fewer inactive variants are shown than the library holds.

B1: tRNA (parent)
chain: GUUCCGUUGGCGUAAUGGUAACGCGUCUCCCUCCUAAGGAGAAGACUGCGGGUUCGAGUCCCGUACGGAACG

Variants of: B1
Assay: yeast fitness relative to wild type (ratio to wild type); higher = fitter; tRNA-Arg(CCU), competitive growth, 37 C, YPD
Outline: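 For this measurement, the tRNA-Arg(CCU) gene was varied by chemical synthesis at a 3% per-site mutation rate across 69 sites, and each variant was placed at the native genomic locus in Saccharomyces cerevisiae. The pooled strains went through a 24-hour competition in YPD at 37°C in six parallel replicates, with amplicons from start and end populations read by 100-nucleotide paired-end sequencing. Darwinian fitness relative to wild type followed from the change in each genotype's frequency. Genotypes needed ≥ 100 starting reads, and estimates < 0.5 were set to 0.5.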

Row | Variant | yeast fitness
1 | C5U C11A A14C C33G | ≤ 0.5
2 | C4A G39C C49A | ≤ 0.5
3 | U3G G67A | 0.846
4 | G6C C11A A45C C60U | ≤ 0.5
5 | G12A A15C C46G G58C C61A | ≤ 0.5
6 | U7A A15U C30G A42C U59A C60U | ≤ 0.5
7 | G44U | 1.01
8 | C24U C49U C55G A70U | 0.559
9 | C11U C22A C31U G68C | ≤ 0.5
10 | A45U C60U G68A | 0.575
11 | C5U U8A A65U | ≤ 0.5
12 | A40U A70C | 0.941
13 | U3C C27U C46G | 0.789
14 | C5U G6A C11A U19A A69U | ≤ 0.5
15 | C27U G38A A69U | 0.667
16 | C27U U54G C55U | ≤ 0.5
17 | U2C G18C G23C C33U G39A A43U C62A G63C | 0.851
18 | U28A C46U A70G | 0.634
19 | C34G U59G G68U | 0.576
20 | U8C C27U A40G G44A C62A | ≤ 0.5
21 | G6A C11U U13C A43G G67A | 0.58

Row | Variant | yeast fitness
22 | A21G C27U A70G | 0.792
23 | C11A A40G C49G C62G | 0.794
24 | G18A A20G U26G G50C G63C | ≤ 0.5
25 | G48C G63C | 0.705
26 | A57C G68U | 0.696
27 | C5G C11A A14G G25C C29G C60G | ≤ 0.5
28 | U3A C27G A43C | ≤ 0.5
29 | G25A C61U G63C | 0.528
30 | C4G C5G G10A G18A G44C C61A C62U C66U | ≤ 0.5
31 | C29G G44C C49A U64C | ≤ 0.5
32 | U3C U32G C61A C62A | 0.53
33 | U2C C4U | 0.969
34 | G10A C31U A65U | 0.566
35 | A14C G44C A70C | 0.56
36 | C31A G38A C46U A69U | ≤ 0.5
37 | G56C A65C | 0.754
38 | C11U A20G U35A | ≤ 0.5
39 | G6A A45C C55G C61U | ≤ 0.5
40 | G50A U53A A57G G58A A69C | 0.657
41 | G10A A37U A45G C46G C55A | ≤ 0.5
42 | U3C C27U U35C | 0.626

Row | Variant | yeast fitness
43 | U19C C22U U32G C34U A40G A57U A70U | ≤ 0.5
44 | G18C G51C C61G A70C | ≤ 0.5
45 | U3C C27U C46A G50A C62U | 0.595
46 | C27A C34G A40G | 0.666
47 | U35G A37G C49U | ≤ 0.5
48 | A21C C27U G58C C62G | ≤ 0.5
49 | G50A C61U | 0.863
50 | A43C C55G | 0.641
51 | U8A G9A G67A | 0.553
52 | C4G G18C A42U C46G | ≤ 0.5
53 | A15C A36G G39C C55U C66U | ≤ 0.5
54 | C49G C55A C60U C66A | ≤ 0.5
55 | A20C G44C A70U | 0.573
56 | U13A A42C C66U | 0.76
57 | C5A C29G A37G G41A A43U | ≤ 0.5
58 | U2A C5G G41A A43U U54G A57U | ≤ 0.5
59 | U8A G52A G56C | 0.841
60 | G12A C29G C66U | 0.574
61 | G9A G52A C61U A69C | ≤ 0.5
62 | A15U C24U A40U G41C U64C | 0.647
63 | A40C G56A A70G | 0.556

Row | Variant | yeast fitness
64 | A15G A40G A65G | 0.663
65 | A14G C29A C62U | ≤ 0.5
66 | C5G C24A A42U A57C U64A | ≤ 0.5
67 | G17C A42C C55U | ≤ 0.5
68 | U35A C61G | ≤ 0.5
69 | C30A G56C | 0.639
70 | C30A G56A | 1.04
71 | U13A C33G A37G | ≤ 0.5
72 | C22G G44C U47C A70C | ≤ 0.5
73 | G9A C30G C31G U32A C66U | ≤ 0.5
74 | G9A A40C C49U | 0.713
75 | G25C C30U A70C | 0.596
76 | G44A A45U | 0.885
77 | G25C C34G G51A | ≤ 0.5
78 | U8G C34G | ≤ 0.5
79 | C4G C22G G67C | 0.528
80 | G10C C31A U32C G39A G52C | ≤ 0.5
81 | C30U C60U | 0.734
82 | U8A A20C A43U A69C | ≤ 0.5
83 | A20C A43C | 0.816
